ChEMBL document CHEMBL3616436, “Synthesis, cytotoxicity and antimicrobial activity of thiourea derivatives incorporating 3-(trifluoromethyl)phenyl moiety” (Eur J Med Chem, 2015)
≈ marks a conversion by molar mass, not a printed value. Calls of active or inactive are those of the source. The rule behind the calls is not given here.

Tests used:
[1] = Cytotoxicity against human MT4 cells; format: cell-based
[2] = system: Vesicular stomatitis virus; test: Antiviral activity against Vesicular stomatitis virus ATCC VR 1540 infected in African green monkey Vero 76 cells assessed as reduction of virus-plaque formation after 2 days by crystal violet staining; format: functional, organism-based; conditions: ATCC VR 1540, Vero, 48 h
[3] = system: Human immunodeficiency virus 1; test: Antiviral activity against HIV1 3B infected in human MT4 cells assessed as protection against virus-induced cytopathogenicity by MTT assay; format: functional, organism-based; conditions: Human immunodeficiency virus 1, 3B
[4] = Cytotoxicity against bovine MDBK cells assessed as cell viability after 48 to 96 hrs by MTT assay; format: cell-based, Bos taurus; conditions: cattle
[5] = Antiviral activity against Bovine viral diarrhea virus 1-NADL ATCC VR-534 infected in MDBK cells assessed as protection against virus-induced cytopathogenicity after 3 to 4 days by MTT assay; format: functional, cell-based; conditions: Bovine viral diarrhea virus isolates and strains, ATCC VR-534, MDBK
Summary of the method: (§1)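 Cells seeded in 96-well plates (BHK 5x10^4, MDBK 3x10^4 cells/well), grown overnight to confluence, infected at m.o.i. 0.01 (BHK for Reo-1, MDBK for BVDV); serial compound dilutions in maintenance medium with 0.5% inactivated FBS added after 1 h; viability by MTT after 3–4 days at 37°C; EC50 for 50% protection by linear regression.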

[6] = Cytotoxicity against BHK cells assessed as cell viability after 48 to 96 hrs by MTT assay; format: cell-based, Mesocricetus auratus; conditions: hamster
Yellow fever virus = test: Antiviral activity against Yellow fever virus 17D infected in BHK cells assessed as protection against virus-induced cytopathogenicity after 3 to 4 days by MTT assay; format: functional, cell-based
[7] = system: Mammalian orthoreovirus 1; test: Antiviral activity against Reovirus type-1 ATCC VR-214 infected in BHK cells assessed as protection against virus-induced cytopathogenicity after 3 to 4 days by MTT assay; format: functional, cell-based; conditions: Mammalian orthoreovirus 1, ATCC VR-214, BHK; summary of the method: as §1
[8] = Cytotoxicity against African green monkey Vero 76 cells assessed as cell viability after 48 to 96 hrs by crystal violet staining; format: cell-based; conditions: chlorocebus sabaeus
Coxsackievirus B5 = test: Antiviral activity against Human coxsackievirus B5 ATCC VR-29 infected in African green monkey Vero 76 cells assessed as reduction of virus-plaque formation after 3 days by crystal violet staining; format: functional, organism-based; conditions: Enterovirus B, ATCC VR-29, Vero, 72 h
Summary of the method: (§2)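 Plaque reduction: Vero-76 at 2x10^5 cells/well grown to confluent monolayers, infected 2 h at 50–100 PFU/well; after removing unadsorbed virus, overlay of D-MEM, 1% inactivated FBS, 0.75% methylcellulose with or without serial compound dilutions; 3 days at 37°C, fixed and stained with crystal violet in 50% ethanol, plaques counted; EC50 by linear regression.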

Poliovirus 1 = test: Antiviral activity against Poliovirus type 1 ATCC VR-1562 infected in African green monkey Vero 76 cells assessed as reduction of virus-plaque formation after 2 days by crystal violet staining; format: functional, organism-based; conditions: Enterovirus C, ATCC VR-1562, Vero, 48 h
Vaccinia virus = test: Antiviral activity against Human Vaccinia virus ATCC VR-1549 infected in African green monkey Vero 76 cells assessed as reduction of virus-plaque formation after 3 days by crystal violet staining; format: functional, organism-based; conditions: Orthopoxvirus vaccinia, ATCC VR-1549, Vero, 72 h
Human alphaherpesvirus 1 = test: Antiviral activity against Human herpesvirus 1 KOS ATCC VR-1493 infected in African green monkey Vero 76 cells assessed as reduction of virus-plaque formation after 3 days by crystal violet staining; format: functional, organism-based; conditions: Human alphaherpesvirus 1, KOS ATCC VR1493, Vero, 72 h; summary of the method: as §2
CCRF-CEM = test: Cytotoxicity against human CCRF-CEM cells after 96 hrs by MTT assay; format: functional
Summary of the method: (§3)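 Leukaemia/lymphoma lines seeded at 1×10^5 cells/ml in RPMI-1640 with 10% FCS and penicillin/streptomycin; incubated with serial dilutions at 37°C, 5% CO2; viability by MTT after 96 h; value is concentration reducing proliferation by 50%, with untreated controls undergoing at least three rounds of multiplication.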

WIL2-NS = test: Cytotoxicity against human WIL2-NS cells after 96 hrs by MTT assay; format: functional; summary of the method: as §3
CCRF-SB = test: Cytotoxicity against human CCRF-SB cells after 96 hrs by MTT assay; format: functional; summary of the method: as §3
Staphylococcus aureus [9] = test: Antimicrobial activity against Staphylococcus aureus NCTC 4163 at 400 ug after 18 hrs by disc-diffusion method; format: functional; conditions: NCTC 4163, 18 h, read-out: IZ
Summary of the method: (§4)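 Disc diffusion on Mueller-Hinton II agar per CLSI; 9 mm paper discs loaded with 400 µg compound from DMSO solution, dried, placed on agar; growth inhibition zone diameter read after 18 h at 35°C.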

Staphylococcus aureus [10] = test: Antimicrobial activity against Staphylococcus aureus ATCC 25923 at 400 ug after 18 hrs by disc-diffusion method; format: functional; conditions: ATCC 25923, 18 h, read-out: IZ; summary of the method: as §4
Staphylococcus aureus [11] = test: Antimicrobial activity against Staphylococcus aureus ATCC 6538 at 400 ug after 18 hrs by disc-diffusion method; format: functional; conditions: ATCC 6538, 18 h, read-out: IZ; summary of the method: as §4
Staphylococcus aureus [12] = test: Antimicrobial activity against Staphylococcus aureus ATCC 29213 at 400 ug after 18 hrs by disc-diffusion method; format: functional; conditions: ATCC 29213, 18 h, read-out: IZ; summary of the method: as §4
[13] = system: Staphylococcus epidermidis; test: Antimicrobial activity against Staphylococcus epidermidis ATCC 12228 at 400 ug after 18 hrs by disc-diffusion method; format: functional; conditions: ATCC 12228, 18 h, read-out: IZ; summary of the method: as §4
[14] = system: Staphylococcus epidermidis; test: Antimicrobial activity against Staphylococcus epidermidis ATCC 35984 at 400 ug after 18 hrs by disc-diffusion method; format: functional; conditions: ATCC 35984, 18 h, read-out: IZ; summary of the method: as §4
Bacillus subtilis = test: Antimicrobial activity against Bacillus subtilis ATCC 6633 at 400 ug after 18 hrs by disc-diffusion method; format: functional; conditions: ATCC 6633, 18 h, read-out: IZ; summary of the method: as §4
Bacillus cereus = test: Antimicrobial activity against Bacillus cereus ATCC 11778 at 400 ug after 18 hrs by disc-diffusion method; format: functional; conditions: ATCC 11778, 18 h, read-out: IZ; summary of the method: as §4
Enterococcus hirae = test: Antimicrobial activity against Enterococcus hirae ATCC 10541 at 400 ug after 18 hrs by disc-diffusion method; format: functional; summary of the method: as §4
Enterococcus faecalis = test: Antimicrobial activity against Enterococcus faecalis ATCC 29212 at 400 ug after 18 hrs by disc-diffusion method; format: functional; summary of the method: as §4
Micrococcus luteus [15] = test: Antimicrobial activity against Micrococcus luteus ATCC 10240 at 400 ug after 18 hrs by disc-diffusion method; format: functional; conditions: ATCC 10240, 18 h, read-out: IZ; summary of the method: as §4
Micrococcus luteus [16] = test: Antimicrobial activity against Micrococcus luteus ATCC 9341 at 400 ug after 18 hrs by disc-diffusion method; format: functional; conditions: ATCC 9341, 18 h, read-out: IZ; summary of the method: as §4
Proteus vulgaris = test: Antimicrobial activity against Proteus vulgaris NCTC 4635 at 400 ug after 18 hrs by disc-diffusion method; format: functional; summary of the method: as §4
Staphylococcus aureus [17] = test: Antimicrobial activity against Staphylococcus aureus NCTC 4163 after 18 hrs by twofold serial microdilution method; format: functional; conditions: NCTC 4163, 18 h
Staphylococcus aureus [18] = test: Antimicrobial activity against Staphylococcus aureus ATCC 25923 after 18 hrs by twofold serial microdilution method; format: functional; conditions: ATCC 25923, 18 h
Staphylococcus aureus [19] = test: Antimicrobial activity against Staphylococcus aureus ATCC 6538 after 18 hrs by twofold serial microdilution method; format: functional; conditions: ATCC 6538, 18 h
Staphylococcus aureus [20] = test: Antimicrobial activity against Staphylococcus aureus ATCC 29213 after 18 hrs by twofold serial microdilution method; format: functional; conditions: ATCC 29213, 18 h
[21] = system: Staphylococcus epidermidis; test: Antimicrobial activity against Staphylococcus epidermidis ATCC 12228 after 18 hrs by twofold serial microdilution method; format: functional; conditions: ATCC 12228, 18 h
[22] = system: Staphylococcus epidermidis; test: Antimicrobial activity against Staphylococcus epidermidis ATCC 35984 after 18 hrs by twofold serial microdilution method; format: functional; conditions: ATCC 35984, 18 h
[23] = system: Mycobacterium tuberculosis; test: Antimycobacterial activity against Mycobacterium tuberculosis H37Rv ATCC 25618; format: functional
Summary of the method: (§5)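 Classical test-tube successive-dilution method in Youmans' modification of Proskauer and Beck liquid medium with 10% bovine serum. Inoculum came from 14-day cultures. DMSO stock was 10 mg/mL, diluted geometrically in medium. Tubes were incubated at 37 °C. Concentrations tested were 3.1, 6.2, 12.5, 25, 50 and 100 µg/ml. MIC is the minimum concentration inhibiting growth relative to compound-free tubes.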

[24] = system: Mycobacterium tuberculosis; test: Antimycobacterial activity against drug-sensitive Mycobacterium tuberculosis Spec. 192; format: functional; summary of the method: as §5
Escherichia coli [25] = test: Antimicrobial activity against Escherichia coli ATCC 10538 after 18 hrs by twofold serial microdilution method; format: functional, organism-based
Escherichia coli [26] = test: Antimicrobial activity against Escherichia coli ATCC 25922 after 18 hrs by twofold serial microdilution method; format: functional, organism-based
Escherichia coli [27] = test: Antimicrobial activity against Escherichia coli NCTC 8196 after 18 hrs by twofold serial microdilution method; format: functional, organism-based
Pseudomonas aeruginosa [28] = test: Antimicrobial activity against Pseudomonas aeruginosa ATCC 15442 after 18 hrs by twofold serial microdilution method; format: functional, organism-based
Pseudomonas aeruginosa [29] = test: Antimicrobial activity against Pseudomonas aeruginosa NCTC 6749 after 18 hrs by twofold serial microdilution method; format: functional, organism-based
Pseudomonas aeruginosa [30] = test: Antimicrobial activity against Pseudomonas aeruginosa ATCC 27863 after 18 hrs by twofold serial microdilution method; format: functional, organism-based
[31] = system: Bordetella bronchiseptica; test: Antimicrobial activity against Bordetella bronchiseptica ATCC 4617 after 18 hrs by twofold serial microdilution method; format: functional, organism-based
Candida albicans [32] = test: Antimicrobial activity against Candida albicans ATCC 10231 after 24 hrs by twofold serial microdilution method; format: functional, organism-based
Candida albicans [33] = test: Antimicrobial activity against Candida albicans ATCC 90028 after 24 hrs by twofold serial microdilution method; format: functional, organism-based
Candida parapsilosis = test: Antimicrobial activity against Candida parapsilosis ATCC 22019 after 24 hrs by twofold serial microdilution method; format: functional, organism-based

N#Cc1ccc(NC(=S)Nc2cccc(C(F)(F)F)c2)cc1
CC50 [1]: 7 µM | EC50 [2]: > 10 µM | EC50 [3]: > 7 µM | CC50 [4]: 10 µM | EC50 [5]: > 10 µM | CC50 [6]: 9.5 µM | EC50 (Yellow fever virus): > 9.5 µM | EC50 [7]: > 9.5 µM | CC50 [8]: 10 µM | EC50 (Coxsackievirus B5): > 10 µM | EC50 (Poliovirus 1): > 10 µM | EC50 (Vaccinia virus): > 10 µM | EC50 (Human alphaherpesvirus 1): > 10 µM | CC50 (CCRF-CEM): 8.7 µM | CC50 (WIL2-NS): 9.2 µM | CC50 (CCRF-SB): 8.3 µM | zone of inhibition at 400 µg/disc (Staphylococcus aureus [9]): 20 mm | zone of inhibition at 400 µg/disc (Staphylococcus aureus [10]): 19 mm | zone of inhibition at 400 µg/disc (Staphylococcus aureus [11]): 22 mm | zone of inhibition at 400 µg/disc (Staphylococcus aureus [12]): 18 mm | zone of inhibition at 400 µg/disc [13]: 18 mm | zone of inhibition at 400 µg/disc [14]: 20 mm | zone of inhibition at 400 µg/disc (Bacillus subtilis): 19 mm | zone of inhibition at 400 µg/disc (Bacillus cereus): 19 mm | inhibition zone (IZ) (Enterococcus hirae): inactive | inhibition zone (IZ) (Enterococcus faecalis): inactive | zone of inhibition at 400 µg/disc (Micrococcus luteus [15]): 16 mm | zone of inhibition at 400 µg/disc (Micrococcus luteus [16]): 18 mm | inhibition zone (IZ) (Proteus vulgaris): inactive | MIC (Staphylococcus aureus [17]): 128 µg/mL (≈ 398 µM) | MIC (Staphylococcus aureus [18]): 64 µg/mL (≈ 199 µM) | MIC (Staphylococcus aureus [19]): 64 µg/mL (≈ 199 µM) | MIC (Staphylococcus aureus [20]): 64 µg/mL (≈ 199 µM) | MIC [21]: 64 µg/mL (≈ 199 µM) | MIC [22]: 64 µg/mL (≈ 199 µM) | MIC [23]: > 100 µg/mL | MIC [24]: > 100 µg/mL

CCOC(=O)c1ccc(NC(=S)Nc2cccc(C(F)(F)F)c2)cc1
CC50 [1]: 23 µM | EC50 [2]: > 71 µM | EC50 [3]: > 23 µM | CC50 [4]: 64 µM | EC50 [5]: > 64 µM | CC50 [6]: 50 µM | EC50 (Yellow fever virus): > 50 µM | EC50 [7]: > 50 µM | CC50 [8]: 71 µM | EC50 (Coxsackievirus B5): > 71 µM | EC50 (Poliovirus 1): > 71 µM | EC50 (Vaccinia virus): > 71 µM | EC50 (Human alphaherpesvirus 1): > 71 µM | Activity (Escherichia coli [25]): inactive | Activity (Escherichia coli [26]): inactive | Activity (Escherichia coli [27]): inactive | Activity (Pseudomonas aeruginosa [28]): inactive | Activity (Pseudomonas aeruginosa [29]): inactive | Activity (Pseudomonas aeruginosa [30]): inactive | Activity [31]: inactive | Activity (Candida albicans [32]): inactive | Activity (Candida albicans [33]): inactive | Activity (Candida parapsilosis): inactive | MIC [23]: > 100 µg/mL | MIC [24]: > 100 µg/mL
